Measured values published in ChEMBL document CHEMBL5678817, “FTBMT, a Novel and Selective GPR52 Agonist, Demonstrates Antipsychotic-Like and Procognitive Effects in Rodents, Revealing a Potential Therapeutic Agent for Schizophrenia” (J Pharmacol Exp Ther, 2017).
The source made the active and inactive calls. No cut-off for these calls is given here.

How the values were obtained:
[1] = system: Mus musculus; test: Antipsychotic activity in C57BL/6N mouse assessed as increase in c-fos positive cells in nucleus accumbens at 30 mg/kg, po measured for 2 hrs by immunohistochemistry analysis; assay type: functional, organism-based
[2] = target: Glutamate [NMDA] receptor (Homo sapiens) (UniProt Q05586+Q12879+Q13224+O15399+O60391+Q14957+Q8TCU5); test: Inhibition of Glutamate NMDA receptor (unknown origin) at 10 uM in presence of glycine relative to control; assay type: protein-complex assay
Outline: (§1)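 Part of a 98-target external biochemical selectivity panel that used radioligand/receptor binding-type assays. Compound tested once at 10 µM. Results are reported as % inhibition versus control; negative values mean stimulation of receptor activity.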

[3] = target: Growth hormone secretagogue receptor type 1 (Homo sapiens) (UniProt Q92847); test: Inhibition of Growth hormone secretagogue receptor (unknown origin) at 10 uM relative to control; outline: as §1
[4] = target: B2 bradykinin receptor (Homo sapiens) (UniProt P30411); test: Inhibition of Bradykinin B2 receptor (unknown origin) at 10 uM relative to control
Outline: (§2)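 Single-point screen at 10 μM across receptor, ion channel and enzyme binding or activity assays. Expressed as percent inhibition versus control; negative values denote stimulation.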

[5] = target: Estrogen receptor (Homo sapiens) (UniProt P03372); test: Inhibition of Estrogen ERalpha receptor (unknown origin) at 10 uM relative to control; outline: as §1
[6] = target: Glucocorticoid receptor (Homo sapiens) (UniProt P04150); test: Inhibition of Glucocorticoid receptor (unknown origin) at 10 uM relative to control; outline: as §1
[7] = system: Mus musculus; test: Pro-cognitive activity in C57BL/6N mouse assessed as increase in c-fos gene expression in hippocampus at 3 to 30 mg/kg, po measured after 2 hrs […]; assay type: functional, organism-based; details: dose 3-30 mg/kg
[8] = target: D(3) dopamine receptor (Homo sapiens) (UniProt P35462); test: Inhibition of Dopamine D3 receptor (unknown origin) at 10 uM relative to control; outline: as §1
Sequence of D(3) dopamine receptor (Homo sapiens) (P35462 whole entry): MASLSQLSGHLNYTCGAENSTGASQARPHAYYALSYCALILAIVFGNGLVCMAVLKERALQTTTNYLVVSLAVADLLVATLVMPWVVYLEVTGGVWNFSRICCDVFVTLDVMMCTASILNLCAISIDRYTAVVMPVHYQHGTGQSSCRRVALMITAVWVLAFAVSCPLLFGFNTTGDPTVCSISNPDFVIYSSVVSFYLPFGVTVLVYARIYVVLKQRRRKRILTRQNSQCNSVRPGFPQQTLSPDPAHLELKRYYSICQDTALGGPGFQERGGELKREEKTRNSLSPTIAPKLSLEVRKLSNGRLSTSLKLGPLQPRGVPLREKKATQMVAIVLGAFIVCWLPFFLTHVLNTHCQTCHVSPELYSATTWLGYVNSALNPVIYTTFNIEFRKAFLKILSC

[9] = target: Muscarinic acetylcholine receptor M3 (Homo sapiens) (UniProt P20309); test: Inhibition of Muscarinic M3 receptor (unknown origin) at 10 uM relative to control; outline: as §1
[10] = target: D(4) dopamine receptor (Homo sapiens) (UniProt P21917); test: Inhibition of Dopamine D4 receptor (unknown origin) at 10 uM relative to control; outline: as §1
Sequence of D(4) dopamine receptor (Homo sapiens) (P21917 whole entry): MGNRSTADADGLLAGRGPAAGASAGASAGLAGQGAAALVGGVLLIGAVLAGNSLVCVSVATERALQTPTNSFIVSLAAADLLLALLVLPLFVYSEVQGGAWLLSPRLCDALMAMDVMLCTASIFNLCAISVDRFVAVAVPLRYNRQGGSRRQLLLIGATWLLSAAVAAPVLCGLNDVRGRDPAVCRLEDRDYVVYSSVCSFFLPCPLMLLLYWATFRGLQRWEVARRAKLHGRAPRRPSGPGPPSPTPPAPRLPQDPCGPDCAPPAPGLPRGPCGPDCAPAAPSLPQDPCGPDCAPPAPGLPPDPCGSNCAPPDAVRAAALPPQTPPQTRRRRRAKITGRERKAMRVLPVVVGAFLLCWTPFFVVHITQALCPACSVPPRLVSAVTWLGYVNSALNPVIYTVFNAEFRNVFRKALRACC

[11] = target: Insulin receptor (Homo sapiens) (UniProt P06213); test: Inhibition of Insulin receptor (unknown origin) at 10 uM relative to control; outline: as §1
Sequence of Insulin receptor (Homo sapiens) (P06213 28-758 limits assumed): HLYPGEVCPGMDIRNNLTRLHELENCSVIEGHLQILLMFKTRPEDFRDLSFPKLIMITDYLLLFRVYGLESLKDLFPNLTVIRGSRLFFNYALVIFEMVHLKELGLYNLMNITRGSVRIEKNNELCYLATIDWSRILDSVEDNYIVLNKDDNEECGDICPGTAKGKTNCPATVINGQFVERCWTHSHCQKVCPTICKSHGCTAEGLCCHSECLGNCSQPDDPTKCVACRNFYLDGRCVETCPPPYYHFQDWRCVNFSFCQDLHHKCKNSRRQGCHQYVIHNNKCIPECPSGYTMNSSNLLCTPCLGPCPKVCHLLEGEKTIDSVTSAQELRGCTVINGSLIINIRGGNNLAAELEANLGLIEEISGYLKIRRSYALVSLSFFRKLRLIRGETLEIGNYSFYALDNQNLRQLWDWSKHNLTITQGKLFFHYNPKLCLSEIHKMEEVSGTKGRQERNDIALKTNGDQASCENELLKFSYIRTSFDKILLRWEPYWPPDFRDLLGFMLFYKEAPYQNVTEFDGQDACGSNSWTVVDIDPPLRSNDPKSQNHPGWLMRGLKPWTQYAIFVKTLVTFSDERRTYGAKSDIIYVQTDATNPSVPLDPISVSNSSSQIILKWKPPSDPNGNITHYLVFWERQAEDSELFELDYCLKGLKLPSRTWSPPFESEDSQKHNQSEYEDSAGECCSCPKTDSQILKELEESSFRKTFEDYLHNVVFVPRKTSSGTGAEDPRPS
Sequence of Insulin receptor (Homo sapiens) (P06213 763-1382 limits assumed): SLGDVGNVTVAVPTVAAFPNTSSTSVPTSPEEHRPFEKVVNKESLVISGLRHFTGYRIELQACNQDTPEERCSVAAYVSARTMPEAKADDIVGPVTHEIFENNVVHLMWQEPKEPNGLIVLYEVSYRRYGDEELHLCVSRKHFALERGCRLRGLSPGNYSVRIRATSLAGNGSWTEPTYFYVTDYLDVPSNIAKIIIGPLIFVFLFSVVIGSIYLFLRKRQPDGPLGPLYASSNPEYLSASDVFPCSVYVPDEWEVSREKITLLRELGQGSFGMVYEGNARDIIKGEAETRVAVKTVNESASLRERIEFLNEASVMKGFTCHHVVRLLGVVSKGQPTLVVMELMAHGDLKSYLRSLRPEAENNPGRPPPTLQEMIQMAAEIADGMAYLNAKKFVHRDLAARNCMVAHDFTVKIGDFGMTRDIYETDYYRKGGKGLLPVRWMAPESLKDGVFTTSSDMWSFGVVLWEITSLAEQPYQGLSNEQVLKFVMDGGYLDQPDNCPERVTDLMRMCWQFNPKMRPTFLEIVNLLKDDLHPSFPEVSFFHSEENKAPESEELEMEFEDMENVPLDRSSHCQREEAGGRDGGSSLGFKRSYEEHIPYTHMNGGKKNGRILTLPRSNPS

[12] = target: Serotonin 3 (5-HT3) receptor (Homo sapiens) (UniProt P46098+A5X5Y0+O95264+Q70Z44+Q8WXA8); test: Inhibition of Serotonin 5-HT3 receptor (unknown origin) at 10 uM relative to control; assay type: protein-complex assay; outline: as §1
[13] = target: cAMP-dependent protein kinase (PKA) (Homo sapiens) (UniProt P22694+P17612+P22612); test: Inhibition of Protein kinase A (unknown origin) at 10 uM relative to control; assay type: protein assay
Outline: (§3)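 Enzyme activity assays from the same 98-target biochemical panel. Single test concentration of 10 µM. Read-out is % inhibition of enzyme activity relative to control; negative percentages indicate activation of the enzyme.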

[14] = target: Androgen receptor (Homo sapiens) (UniProt P10275); test: Inhibition of Androgen receptor (unknown origin) at 10 uM relative to control; outline: as §2
Sequence of Androgen receptor (Homo sapiens) (P10275 whole entry): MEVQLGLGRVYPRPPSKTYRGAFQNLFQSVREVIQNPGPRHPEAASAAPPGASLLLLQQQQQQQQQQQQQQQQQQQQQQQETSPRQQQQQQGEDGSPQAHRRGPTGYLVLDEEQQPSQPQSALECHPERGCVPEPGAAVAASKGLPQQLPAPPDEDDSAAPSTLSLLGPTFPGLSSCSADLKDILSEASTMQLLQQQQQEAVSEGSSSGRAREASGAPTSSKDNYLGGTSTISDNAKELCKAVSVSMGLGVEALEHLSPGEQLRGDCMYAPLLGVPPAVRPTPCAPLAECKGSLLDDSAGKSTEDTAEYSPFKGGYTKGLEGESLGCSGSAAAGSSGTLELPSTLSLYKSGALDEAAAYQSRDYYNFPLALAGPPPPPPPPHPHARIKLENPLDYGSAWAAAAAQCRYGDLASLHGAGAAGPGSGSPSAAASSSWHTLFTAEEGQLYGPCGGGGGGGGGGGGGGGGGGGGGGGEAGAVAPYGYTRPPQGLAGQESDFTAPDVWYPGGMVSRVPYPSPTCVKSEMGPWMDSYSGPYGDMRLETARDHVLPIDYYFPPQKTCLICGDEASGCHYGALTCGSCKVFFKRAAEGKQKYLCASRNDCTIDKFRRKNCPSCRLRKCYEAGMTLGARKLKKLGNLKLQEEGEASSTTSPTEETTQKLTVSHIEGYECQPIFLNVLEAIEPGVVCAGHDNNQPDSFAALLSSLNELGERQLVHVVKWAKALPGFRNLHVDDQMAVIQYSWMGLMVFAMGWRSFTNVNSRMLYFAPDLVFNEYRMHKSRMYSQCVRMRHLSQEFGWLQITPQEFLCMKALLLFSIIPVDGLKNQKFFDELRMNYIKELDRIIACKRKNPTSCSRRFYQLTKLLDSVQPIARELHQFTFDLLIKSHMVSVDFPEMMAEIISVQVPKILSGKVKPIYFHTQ

[15] = target: GABA-A receptor; anion channel (Homo sapiens) (UniProt P14867+P47870+P18507+P28472+P48169+Q99928+Q9UN88+P34903+O00591+O14764+Q8N1C3+P18505+P78334+P47869+P31644+Q16445); test: Inhibition of GABAA receptor (unknown origin) at 10 uM relative to control; assay type: protein-complex assay; outline: as §1
[16] = target: Histamine H2 receptor (Homo sapiens) (UniProt P25021); test: Inhibition of Histamine H2 receptor (unknown origin) at 10 uM relative to control; outline: as §1
Sequence of Histamine H2 receptor (Homo sapiens) (P25021 whole entry): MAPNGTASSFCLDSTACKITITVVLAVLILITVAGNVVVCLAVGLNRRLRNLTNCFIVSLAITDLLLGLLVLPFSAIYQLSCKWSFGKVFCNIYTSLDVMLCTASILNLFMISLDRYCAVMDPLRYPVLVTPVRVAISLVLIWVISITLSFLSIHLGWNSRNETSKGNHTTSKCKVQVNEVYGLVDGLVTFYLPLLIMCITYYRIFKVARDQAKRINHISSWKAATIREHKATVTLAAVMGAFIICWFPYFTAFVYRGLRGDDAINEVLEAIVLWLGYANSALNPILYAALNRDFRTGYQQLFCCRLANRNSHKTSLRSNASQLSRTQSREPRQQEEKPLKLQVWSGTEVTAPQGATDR

[17] = target: Phosphodiesterase 6 (Homo sapiens) (UniProt Q13956+P18545+P35913+O43924+P16499+P51160); test: Inhibition of PDE6 (unknown origin) at 10 uM relative to control; assay type: protein assay; outline: as §3
[18] = target: Beta-1 adrenergic receptor (Homo sapiens) (UniProt P08588); test: Inhibition of Adrenergic beta1 receptor (unknown origin) at 10 uM relative to control; outline: as §2
[19] = system: Mus musculus; test: Antipsychotic activity in po dosed ICR mouse assessed as inhibition of MK-801-induced hyperactivity pretreated with compound for 1 hr followed by MK-801 addition and measured after 90 mins; assay type: functional, organism-based; details: dose 3-30 mg/kg, time 150.0 min
Outline: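 Male ICR mice (7–8 weeks) habituated >60 min in individual cages with activity monitors. Oral dosing at 3–30 mg/kg or vehicle 60 min before MK-801 (0.2 mg/kg s.c.) or vehicle. Activity counted for 60 min pretreatment and 90 min after MK-801; n = 9–10.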

[20] = target: Protein kinase C (PKC) (Homo sapiens) (UniProt O94806+P41743+P17252+P05129+Q05655+P05771+Q05513+Q02156+P24723+Q15139+Q04759); test: Inhibition of Protein kinase C (unknown origin) at 10 uM relative to control; assay type: protein assay; outline: as §3
[21] = organism: Homo sapiens; test: Inhibition of Imidazoline I2 receptor (unknown origin) at 10 uM relative to control; outline: as §1
[22] = system: Mus musculus; test: Antipsychotic activity in C57BL/6N mouse assessed as increase in c-fos mRNA expression at 3 to 100 mg/kg, po measured for 1 hr by qPCR analysis; assay type: functional, organism-based; details: dose 3-100 mg/kg
Outline: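 Mice dosed orally at 3–100 mg/kg or vehicle. Tissues taken 1 h post-dose, NAc shell and striatum dissected, frozen on dry ice. IEG mRNA quantified by qPCR (absolute or ΔΔCt); n = 5–6; mean ± SEM.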

[23] = target: Cannabinoid receptor 1 (Homo sapiens) (UniProt P21554); test: Inhibition of CB1 receptor (unknown origin) at 10 uM relative to control; outline: as §2
Sequence of Cannabinoid receptor 1 (Homo sapiens) (P21554 whole entry): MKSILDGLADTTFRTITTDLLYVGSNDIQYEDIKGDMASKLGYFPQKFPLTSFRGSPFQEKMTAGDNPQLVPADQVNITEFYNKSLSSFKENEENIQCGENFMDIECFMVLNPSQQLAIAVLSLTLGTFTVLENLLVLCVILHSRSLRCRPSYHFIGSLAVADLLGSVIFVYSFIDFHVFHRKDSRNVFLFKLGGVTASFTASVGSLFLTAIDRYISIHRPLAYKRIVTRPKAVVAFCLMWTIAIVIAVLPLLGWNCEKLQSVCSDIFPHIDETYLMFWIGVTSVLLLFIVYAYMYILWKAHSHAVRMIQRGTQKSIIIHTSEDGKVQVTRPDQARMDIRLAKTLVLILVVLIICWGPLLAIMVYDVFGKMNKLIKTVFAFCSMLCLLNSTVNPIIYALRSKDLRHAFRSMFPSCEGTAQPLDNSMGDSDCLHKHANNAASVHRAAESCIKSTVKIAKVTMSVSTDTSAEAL

[24] = target: G protein-coupled receptor 52 (Rattus norvegicus) (UniProt A0A8I5ZQK1); test: Agonist activity at GPR52 in rat Striatal neuron assessed as increase in CREB phosphorylation […] by Alphascreen assay; assay type: cell-based; details: filed as agonist
Sequence of G protein-coupled receptor 52 (Rattus norvegicus) (A0A8I5ZQK1 as listed by the source): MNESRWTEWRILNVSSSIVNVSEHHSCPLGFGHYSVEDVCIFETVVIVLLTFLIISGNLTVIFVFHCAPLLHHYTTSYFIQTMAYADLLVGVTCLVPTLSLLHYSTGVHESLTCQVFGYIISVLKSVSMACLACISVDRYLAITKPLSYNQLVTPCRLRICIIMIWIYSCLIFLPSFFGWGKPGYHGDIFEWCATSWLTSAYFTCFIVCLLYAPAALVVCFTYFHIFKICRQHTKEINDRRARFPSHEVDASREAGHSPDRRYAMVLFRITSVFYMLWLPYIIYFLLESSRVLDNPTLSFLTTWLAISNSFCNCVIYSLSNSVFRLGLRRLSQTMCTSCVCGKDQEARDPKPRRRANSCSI

[25] = target: Voltage-gated L-type calcium channel (Homo sapiens, UniProt O60840+Q01668+Q13698+Q13936); test: Inhibition of Calcium channel L-type (unknown origin) at 10 uM in presence of dihydropyridine relative to control; assay type: protein assay; details: probe dihydropyridine; outline: as §2
[26] = target: Coagulation factor X (Homo sapiens) (UniProt P00742); test: Inhibition of factor Xa (unknown origin) at 10 uM relative to control
Sequence of Coagulation factor X (Homo sapiens) (P00742 41-179 limits assumed): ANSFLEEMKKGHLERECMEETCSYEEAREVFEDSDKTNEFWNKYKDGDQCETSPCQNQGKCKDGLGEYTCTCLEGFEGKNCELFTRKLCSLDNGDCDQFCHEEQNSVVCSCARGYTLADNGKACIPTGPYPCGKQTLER
Sequence of Coagulation factor X (Homo sapiens) (P00742 235-488 limits assumed): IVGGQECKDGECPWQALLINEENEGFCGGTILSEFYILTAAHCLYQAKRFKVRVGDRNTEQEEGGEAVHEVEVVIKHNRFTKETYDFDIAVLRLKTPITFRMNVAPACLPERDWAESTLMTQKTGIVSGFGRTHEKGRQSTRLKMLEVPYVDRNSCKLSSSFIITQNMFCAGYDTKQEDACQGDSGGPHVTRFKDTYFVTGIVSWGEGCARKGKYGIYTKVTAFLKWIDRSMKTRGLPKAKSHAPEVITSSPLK
Outline: (§4)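 Binding and enzyme panel run by an outside contractor against receptors, ion channels and enzymes. Each assay used a single 10 μM test concentration, and results are expressed as percent inhibition. A negative value means stimulation of receptor activity or activation of enzyme activity.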

[27] = target: 3-oxo-5-alpha-steroid 4-dehydrogenase 1 (Homo sapiens) (UniProt P18405); test: Inhibition of Steroid 5alpha-reductase 1 (unknown origin) at 10 uM relative to control; outline: as §4
Sequence of 3-oxo-5-alpha-steroid 4-dehydrogenase 1 (Homo sapiens) (P18405 whole entry): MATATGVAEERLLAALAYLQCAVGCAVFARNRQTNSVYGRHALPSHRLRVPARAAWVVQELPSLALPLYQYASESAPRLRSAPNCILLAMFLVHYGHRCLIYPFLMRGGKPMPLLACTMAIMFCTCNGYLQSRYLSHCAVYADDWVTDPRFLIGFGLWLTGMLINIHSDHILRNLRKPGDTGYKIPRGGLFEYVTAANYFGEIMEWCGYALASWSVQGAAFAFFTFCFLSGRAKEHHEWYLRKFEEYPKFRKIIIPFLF

[28] = organism: Homo sapiens; test: Inhibition of Sodium channel Site 2 (unknown origin) at 10 uM relative to control; outline: as §4

Cc1cc(-n2nc(Cc3cc(F)cc(C(F)(F)F)c3)nc2C)ccc1C(N)=O [TP-024]
Activity [1]: Active
inhibition [2]: 3%
inhibition [3]: 0%
inhibition [4]: 16%
inhibition [5]: -9%
inhibition [6]: 12%
Activity [7]: Active
inhibition [8]: 8%
inhibition [9]: -6%
inhibition [10]: 3%
inhibition [11]: -9%
inhibition [12]: 10%
inhibition [13]: 17%
inhibition [14]: 5%
inhibition [15]: 2%
inhibition [16]: 2%
inhibition [17]: 17%
inhibition [18]: -1%
Activity [19]: Dose-Dependent Effect
inhibition [20]: -5%
inhibition [21]: 6%
Activity [22]: Active
inhibition [23]: -4%
Activity [24]: Active
inhibition at 10 µM [25]: -2%
inhibition [26]: -4%
inhibition [27]: 0%
inhibition [28]: 1%
